In ChEMBL document CHEMBL1137174, “Synthesis and structural-activity relationships of 3-hydroxyquinazoline-2,4-dione antibacterial agents” (2004):
Values after ≈ are worked out from the molar mass of the structure shown.

What was measured:
Escherichia coli [1] = experiment: Minimum inhibitory concentration required against Gram-negative Escherichia coli WT; type: functional
Procedure, shortened: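 Standard microtitration MIC determination against wild-type E. coli strain MC4100.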

Escherichia coli [2] = experiment: Minimum inhibitory concentration required against Gram-negative Escherichia coli LKY; type: functional
Procedure, shortened: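 Standard microtitration MIC determination against E. coli LKY, a cell-wall-deficient, semi-permeable strain.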

Escherichia coli [3] = experiment: Minimum inhibitory concentration required against Gram-negative Escherichia coli TLC; type: functional
Enterococcus faecalis = experiment: Minimum inhibitory concentration required against Gram-positive Enterococcus faecalis; type: functional
Staphylococcus aureus = experiment: Minimum inhibitory concentration required against Gram-positive Staphylococcus aureus; type: functional
Streptococcus pyogenes = experiment: Minimum inhibitory concentration required against Gram-positive Streptococcus pyogenes; type: functional
[4] = molecular target: DNA gyrase (Escherichia coli) (UniProt P0AES6+P0AES4); experiment: Concentration required to inhibit in vitro DNA gyrase activity isolated from Escherichia coli; type: protein-complex assay
Procedure, shortened: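 DNA gyrase isolated and purified from E. coli H560. The end point is the lowest drug concentration […] that gives detectable cleavage of relaxed bacterial Col E1 plasmid DNA. Cleavage is read by agarose gel electrophoresis with ethidium bromide staining.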

| Compound | MIC (Escherichia coli [1]) | MIC (Escherichia coli [2]) | MIC (Escherichia coli [3]) | MIC (Enterococcus faecalis) | MIC (Staphylococcus aureus) | MIC (Streptococcus pyogenes) | Activity [4] |
| --- | --- | --- | --- | --- | --- | --- | --- |
| O=C(O)c1cn(C2CC2)c2cc(N3CCNCC3)c(F)cc2c1=O [CIPROFLOXACIN] | – | – | – | 0.4 µg/mL (≈ 1.21 µM) | 4 µg/mL (≈ 12.1 µM) | 2 µg/mL (≈ 6.04 µM) | 0.4 µM |
| O=c1c2cc(F)c(N3CCCC3)cc2n(-c2ccc(F)cc2F)c(=O)n1O | > 64 µg/mL | 32 µg/mL (≈ 84.8 µM) | 32 µg/mL (≈ 84.8 µM) | 64 µg/mL (≈ 170 µM) | 64 µg/mL (≈ 170 µM) | 32 µg/mL (≈ 84.8 µM) | > 100 µM |
| O=c1c2cc(F)c(N3CCC(CNCC(F)(F)F)C3)cc2n(C2CC2)c(=O)n1O (configuration not stated) | > 64 µg/mL | 1 µg/mL (≈ 2.4 µM) | 0.5 µg/mL (≈ 1.2 µM) | 16 µg/mL (≈ 38.4 µM) | 4 µg/mL (≈ 9.61 µM) | 16 µg/mL (≈ 38.4 µM) | 8 µM |
| O=c1c2cc(F)c(N3C[C@@H]4CCCN[C@@H]4C3)cc2n(C2CC2)c(=O)n1O | 8 µg/mL (≈ 22.2 µM) | 2 µg/mL (≈ 5.55 µM) | 1 µg/mL (≈ 2.77 µM) | 64 µg/mL (≈ 178 µM) | 32 µg/mL (≈ 88.8 µM) | 32 µg/mL (≈ 88.8 µM) | 5 µM |
| CN[C@@H](C)[C@@H]1CCN(c2cc3c(cc2F)c(=O)n(O)c(=O)n3C2CC2)C1 | 32 µg/mL (≈ 88.3 µM) | 4 µg/mL (≈ 11 µM) | 2 µg/mL (≈ 5.52 µM) | 16 µg/mL (≈ 44.1 µM) | 16 µg/mL (≈ 44.1 µM) | 2 µg/mL (≈ 5.52 µM) | 6.2 µM |
| O=c1c2cc(F)c(-n3ccnc3)cc2n(C2CC2)c(=O)n1O | > 64 µg/mL | 8 µg/mL (≈ 26.5 µM) | 2 µg/mL (≈ 6.62 µM) | 64 µg/mL (≈ 212 µM) | 64 µg/mL (≈ 212 µM) | 64 µg/mL (≈ 212 µM) | 0.4 µM |
| C[C@H](N)[C@@H]1CCN(c2cc3c(cc2F)c(=O)n(O)c(=O)n3C2CC2)C1 | 8 µg/mL (≈ 23 µM) | 0.12 µg/mL (≈ 0.344 µM) | 0.12 µg/mL (≈ 0.344 µM) | 4 µg/mL (≈ 11.5 µM) | 1 µg/mL (≈ 2.87 µM) | 0.5 µg/mL (≈ 1.44 µM) | 6.4 µM |
| CN1CC2CN(c3cc4c(cc3F)c(=O)n(O)c(=O)n4C3CC3)CC2C1 (configuration not stated) | 4 µg/mL (≈ 11.1 µM) | 2 µg/mL (≈ 5.55 µM) | 1 µg/mL (≈ 2.77 µM) | 32 µg/mL (≈ 88.8 µM) | 32 µg/mL (≈ 88.8 µM) | 32 µg/mL (≈ 88.8 µM) | 7.8 µM |
| N[C@H]1CCN(c2c(F)cc3c(=O)n(O)c(=O)n(C4CC4)c3c2Cl)C1 | 2 µg/mL (≈ 5.64 µM) | 0.5 µg/mL (≈ 1.41 µM) | 1 µg/mL (≈ 2.82 µM) | 32 µg/mL (≈ 90.2 µM) | 16 µg/mL (≈ 45.1 µM) | 4 µg/mL (≈ 11.3 µM) | 1 µM |
| CC(C)(N)[C@@H]1CCN(c2cc3c(cc2F)c(=O)n(O)c(=O)n3C2CC2)C1 | 8 µg/mL (≈ 22.1 µM) | 2 µg/mL (≈ 5.52 µM) | 0.5 µg/mL (≈ 1.38 µM) | 16 µg/mL (≈ 44.1 µM) | 16 µg/mL (≈ 44.1 µM) | 32 µg/mL (≈ 88.3 µM) | 2.2 µM |
| N[C@@H]1[C@H]2CN(c3cc4c(cc3F)c(=O)n(O)c(=O)n4C3CC3)C[C@@H]12 | 1 µg/mL (≈ 3.01 µM) | 0.25 µg/mL (≈ 0.752 µM) | 0.25 µg/mL (≈ 0.752 µM) | 4 µg/mL (≈ 12 µM) | 4 µg/mL (≈ 12 µM) | 2 µg/mL (≈ 6.02 µM) | 0.7 µM |
| N[C@H]1CCN(c2c(F)cc3c(=O)n(O)c(=O)n(C4CC4)c3c2F)C1 | 8 µg/mL (≈ 23.6 µM) | 2 µg/mL (≈ 5.91 µM) | 1 µg/mL (≈ 2.96 µM) | 16 µg/mL (≈ 47.3 µM) | 32 µg/mL (≈ 94.6 µM) | 16 µg/mL (≈ 47.3 µM) | 0.28 µM |

Further lines, results first:

| MIC (Escherichia coli [1]) | MIC (Escherichia coli [2]) | MIC (Escherichia coli [3]) | MIC (Enterococcus faecalis) | MIC (Staphylococcus aureus) | MIC (Streptococcus pyogenes) | Activity [4] | Compound |
| --- | --- | --- | --- | --- | --- | --- | --- |
| 32 µg/mL (≈ 100 µM) | 0.5 µg/mL (≈ 1.57 µM) | 0.5 µg/mL (≈ 1.57 µM) | 64 µg/mL (≈ 200 µM) | 8 µg/mL (≈ 25.1 µM) | 8 µg/mL (≈ 25.1 µM) | 13 µM | O=c1c2cc(F)c(N3CCCC3)cc2n(CC2CC2)c(=O)n1O |
| 16 µg/mL (≈ 52.2 µM) | 0.25 µg/mL (≈ 0.816 µM) | 0.5 µg/mL (≈ 1.63 µM) | – | > 64 µg/mL | > 64 µg/mL | 18 µM | NC1CN(c2cc3c(cc2F)c(=O)n(O)c(=O)n3C2CC2)C1 |
| 32 µg/mL (≈ 115 µM) | 16 µg/mL (≈ 57.3 µM) | 8 µg/mL (≈ 28.6 µM) | > 64 µg/mL | > 64 µg/mL | > 64 µg/mL | > 100 µM | Cn1c(=O)n(O)c(=O)c2cc(F)c(N3CCCC3)cc21 |
| > 64 µg/mL | 32 µg/mL (≈ 90 µM) | 16 µg/mL (≈ 45 µM) | > 64 µg/mL | 16 µg/mL (≈ 45 µM) | 32 µg/mL (≈ 90 µM) | > 100 µM | O=c1c2cc(F)c(N3CCCC3)cc2n(Cc2ccccc2)c(=O)n1O |
| 8 µg/mL (≈ 23.9 µM) | 1 µg/mL (≈ 2.99 µM) | 1 µg/mL (≈ 2.99 µM) | – | 16 µg/mL (≈ 47.9 µM) | 2 µg/mL (≈ 5.98 µM) | – | NCC1CCN(c2cc3c(cc2F)c(=O)n(O)c(=O)n3C2CC2)C1 (configuration not stated) |
| 64 µg/mL (≈ 241 µM) | 32 µg/mL (≈ 121 µM) | 16 µg/mL (≈ 60.3 µM) | – | 8 µg/mL (≈ 30.2 µM) | 32 µg/mL (≈ 121 µM) | > 100 µM | O=c1[nH]c2cc(N3CCCC3)c(F)cc2c(=O)n1O |
| 1 µg/mL (≈ 3.12 µM) | 0.3 µg/mL (≈ 0.937 µM) | 0.25 µg/mL (≈ 0.78 µM) | – | 32 µg/mL (≈ 99.9 µM) | 4 µg/mL (≈ 12.5 µM) | 2 µM | N[C@H]1CCN(c2cc3c(cc2F)c(=O)n(O)c(=O)n3C2CC2)C1 |
| 8 µg/mL (≈ 26.2 µM) | 0.1 µg/mL (≈ 0.328 µM) | 0.13 µg/mL (≈ 0.426 µM) | – | 1 µg/mL (≈ 3.28 µM) | 16 µg/mL (≈ 52.4 µM) | 7 µM | O=c1c2cc(F)c(N3CCCC3)cc2n(C2CC2)c(=O)n1O |
| > 64 µg/mL | 2 µg/mL (≈ 6.82 µM) | 1 µg/mL (≈ 3.41 µM) | – | 32 µg/mL (≈ 109 µM) | 32 µg/mL (≈ 109 µM) | > 100 µM | CCn1c(=O)n(O)c(=O)c2cc(F)c(N3CCCC3)cc21 |
